Laboratory results taken from ChEMBL document CHEMBL1629663, “Postantibiotic effects of telavancin against 16 gram-positive organisms” (Antimicrob Agents Chemother, 2009).
Converted amounts (≈) assume the structure as drawn.

Columns and labels:
Staphylococcus aureus [1] = test: Antimicrobial activity against vancomycin-intermediate-, methicillin-resistant Staphylococcus aureus 770 assessed as time required to induce sub-MIC effect at 0.4 times MIC exposed for 2 hrs by plate counting method; assay type: functional
Method in brief: (§1)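 Sub-MIC effect: cultures not preexposed to drug were diluted and handled as in the PA-SME procedure in Mueller-Hinton broth with final 0.2, 0.3 or 0.4× MIC, plus a drug-free control. Viable plate counts were taken every 2 h until McFarland 1 turbidity. Duration was derived from growth curves. Two experiments were run, each with a new inoculum.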

Streptococcus pyogenes [2] = test: Antimicrobial activity against Streptococcus pyogenes HMC 414 assessed as time required to induce post antibiotic sub-MIC effect at 0.4 times MIC […] by plate counting method; assay type: functional
Method in brief: (§2)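 Mueller-Hinton broth cultures of about 5 × 10^6 CFU/ml were pre-exposed to telavancin at 10× MIC for 1 h at 35°C, then diluted 1:1,000. Telavancin was re-added to final 0.2, 0.3 or 0.4× MIC, alongside a drug-free tube. Viable counts were taken before exposure, after dilution, then every 2 h until McFarland no. 1 turbidity. Duration comes from log10 CFU/ml-versus-time plots; two separate experiments with fresh inocula.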

Streptococcus agalactiae = test: Antimicrobial activity against Streptococcus agalactiae HMC 5 by microdilution method; assay type: functional
Staphylococcus aureus [3] = test: Antimicrobial activity against vancomycin-susceptible-, methicillin-resistant Staphylococcus aureus 1307 assessed as post-antibiotic effect at 10 times MIC pre-exposed to Telavancin for 1 hr by plate counting method; assay type: functional
Method in brief: (§3)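 Direct colony suspensions (~5 × 10^6 CFU/ml) were exposed to 10× MIC for 1 h at 35°C with shaking in Mueller-Hinton broth, then diluted 1:1,000 to remove drug. Viable plate counts were taken before exposure, at 0 h, then every 2 h until turbidity reached McFarland 1. PAE = T − C, the time for counts to rise 1 log10 versus the unexposed control. Two separate experiments were run.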

Staphylococcus aureus [4] = test: Antimicrobial activity against vancomycin-susceptible-, methicillin-resistant Staphylococcus aureus 1306 assessed as post-antibiotic effect at 10 times MIC pre-exposed to Telavancin for 1 hr by plate counting method; assay type: functional; method in brief: as §3
Enterococcus faecalis [5] = test: Antimicrobial activity against Enterococcus faecalis ATCC 29212 assessed as post-antibiotic effect at 10 times MIC pre-exposed to Telavancin for 1 hr by plate counting method; assay type: functional
Method in brief: (§4)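 Organisms were suspended in Mueller-Hinton broth from overnight blood agar colonies at about 5 × 10^6 CFU/ml. Cultures were exposed to telavancin at 10× MIC for 1 h at 35°C in a shaking water bath, then diluted 1:1,000 to remove the drug, with an untreated growth control. Viable counts were taken before exposure, at 0 h, then every 2 h until McFarland no. 1 turbidity. PAE = T − C, the time to a 1 log10 rise. Two experiments.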

Enterococcus faecalis [6] = test: Antimicrobial activity against Enterococcus faecalis HMC 571 assessed as post-antibiotic effect at 10 times MIC pre-exposed to Telavancin for 1 hr by plate counting method; assay type: functional; method in brief: as §4
Staphylococcus aureus [7] = test: Antimicrobial activity against vancomycin-susceptible-, methicillin-resistant Staphylococcus aureus 1306 assessed as time required to induce sub-MIC effect at 0.2 times MIC exposed for 2 hrs by plate counting method; assay type: functional; method in brief: as §1
Staphylococcus aureus [8] = test: Antimicrobial activity against heterogenous vancomycin-intermediate-, methicillin-resistant Staphylococcus aureus 873 assessed as time required to induce sub-MIC effect at 0.2 times MIC […] by plate counting method; assay type: functional
Method in brief: (§5)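 SME, viable plate count method: no prior drug exposure. About 5 × 10^6 CFU/ml in Mueller-Hinton broth at 35°C received 0.2, 0.3 or 0.4× MIC, alongside a drug-free tube. Counts were taken at the start, then every 2 h until McFarland no. 1 turbidity, as log10 CFU/ml against time. Two separate experiments, each with a new inoculum.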

Staphylococcus aureus [9] = test: Antimicrobial activity against vancomycin-intermediate-, methicillin-resistant Staphylococcus aureus 1287 assessed as time required to induce sub-MIC effect at 0.2 times MIC […] by plate counting method; assay type: functional; method in brief: as §5
Enterococcus faecalis [10] = test: Antimicrobial activity against Enterococcus faecalis ATCC 29212 assessed as time required to induce sub-MIC effect at 0.2 times MIC exposed for 2 hrs by plate counting method; assay type: functional
Method in brief: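 Unexposed Mueller-Hinton broth cultures (about 5 × 10^6 CFU/ml, 35°C) were handled as in the PA-SME set but without the 10× MIC pre-exposure. They were diluted 1:1,000, then given telavancin at final 0.2, 0.3 or 0.4× MIC, with a drug-free control. Viable counts were taken every 2 h until McFarland no. 1 turbidity. Effect duration comes from log10 CFU/ml-time plots; two separate experiments with new inocula.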

Staphylococcus aureus [11] = test: Antimicrobial activity against vancomycin-susceptible-, methicillin-resistant Staphylococcus aureus 1307 assessed as time required to induce post antibiotic sub-MIC effect at 0.2 times MIC pre-exposed to Telavancin […] by plate counting method; assay type: functional
Method in brief: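 After 1 h preexposure to 10× MIC at 35°C and 1:1,000 dilution, cultures were split, and drug was re-added to final 0.2, 0.3 or 0.4× MIC, with a drug-free tube. Viable counts were taken every 2 h until McFarland 1 turbidity. Duration was derived from log10 CFU/ml versus time curves. Two experiments were run, each with a new inoculum.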

Streptococcus pyogenes [12] = test: Antimicrobial activity against Streptococcus pyogenes HMC 414 assessed as time required to induce post antibiotic sub-MIC effect at 0.2 times MIC pre-exposed to Telavancin for 2 hrs by plate counting method; assay type: functional; conditions: in the assay text read “for 1 hr” for “for 2 hrs”; method in brief: as §2
Enterococcus faecalis [13] = test: Antimicrobial activity against Enterococcus faecalis ATCC 29212 assessed as time required to induce post antibiotic sub-MIC effect at 0.2 times MIC […] by plate counting method; assay type: functional; method in brief: as §2
Staphylococcus aureus [14] = test: Antimicrobial activity against vancomycin-susceptible-, methicillin-resistant Staphylococcus aureus 1130 assessed as time required to induce sub-MIC effect at 0.3 times MIC exposed for 2 hrs by plate counting method; assay type: functional; method in brief: as §1
Staphylococcus aureus [15] = test: Antimicrobial activity against vancomycin-intermediate-, methicillin-resistant Staphylococcus aureus 1287 assessed as time required to induce post antibiotic sub-MIC effect at 0.3 times MIC […] by plate counting method; assay type: functional
Method in brief: (§6)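 PAE was first induced with 10× MIC for 1 h at 35°C (inoculum about 5 × 10^6 CFU/ml, Mueller-Hinton broth) and ended by 1:1,000 dilution. Cultures were then split and given 0.2, 0.3 or 0.4× MIC, with one tube left without drug. Viable counts were taken before exposure, after dilution, then every 2 h until McFarland no. 1 turbidity. Two separate experiments, each with a new inoculum.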

Staphylococcus aureus [16] = test: Antimicrobial activity against vancomycin-intermediate-, methicillin-resistant Staphylococcus aureus 1984 assessed as time required to induce post antibiotic sub-MIC effect at 0.3 times MIC […] by plate counting method; assay type: functional; method in brief: as §6
Streptococcus pyogenes [17] = test: Antimicrobial activity against Streptococcus pyogenes HMC 414 assessed as time required to induce post antibiotic sub-MIC effect at 0.3 times MIC exposed for […] by plate counting method; assay type: functional; method in brief: as §2
Staphylococcus aureus [18] = test: Antimicrobial activity against vancomycin-intermediate-, methicillin-resistant Staphylococcus aureus 1984 assessed as time required to induce post antibiotic sub-MIC effect at 0.2 times MIC pre-exposed to Telavancin for 1 hr by plate counting method

CCCCCCCCCCNCCN[C@@]1(C)C[C@H](O[C@H]2[C@H](Oc3c4cc5cc3Oc3ccc(cc3Cl)[C@@H](O)[C@@H](NC(=O)[C@@H](CC(C)C)NC)C(=O)N[C@@H](CC(N)=O)C(=O)N[C@H]5C(=O)N[C@H]3C(=O)N[C@H](C(=O)N[C@H](C(=O)O)c5cc(O)c(CNCP(=O)(O)O)c(O)c5-c5cc3ccc5O)[C@H](O)c3ccc(c(Cl)c3)O4)O[C@H](CO)[C@@H](O)[C@@H]2O)O[C@@H](C)[C@H]1O [TELAVANCIN]
PAE (Staphylococcus aureus [1]): 0.8 h
PAE (Streptococcus pyogenes [2]): > 10.7 h
MIC (Streptococcus agalactiae): 0.12 µg/mL (≈ 0.0684 µM)
PAE (Staphylococcus aureus [3]): 1.1 h
PAE (Staphylococcus aureus [4]): 1.8 h
PAE (Enterococcus faecalis [5]): 0.3 h
PAE (Enterococcus faecalis [6]): 1.5 h
PAE (Staphylococcus aureus [7]): 0.7 h
PAE (Staphylococcus aureus [8]): 0 h
PAE (Staphylococcus aureus [9]): 0 h
PAE (Enterococcus faecalis [10]): 0.7 h
PAE (Staphylococcus aureus [11]): 6 h
PAE (Streptococcus pyogenes [12]): 8.7 h
PAE (Enterococcus faecalis [13]): 5.3 h
PAE (Staphylococcus aureus [14]): 2 h
PAE (Staphylococcus aureus [15]): 8.6 h
PAE (Staphylococcus aureus [16]): > 10 h
PAE (Streptococcus pyogenes [17]): > 10.7 h
PAE (Staphylococcus aureus [18]): 6.8 h
